Laboratory results: publication PMC4635973 (Journal of medicinal chemistry, 2015)
“Also recorded” adds a separate entry of the source.

T1: activin A binding to ActRIIA-ECD-Fc (Homo sapiens, UniProt P08476)
T1 sequence (P08476 311-426): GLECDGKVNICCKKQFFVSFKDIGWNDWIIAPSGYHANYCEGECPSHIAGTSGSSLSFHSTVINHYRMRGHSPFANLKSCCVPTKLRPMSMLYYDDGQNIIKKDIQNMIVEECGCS

T2: activin A/ActRIIA-ECD complex binding to ALK4-ECD-Fc (Homo sapiens, UniProt P08476)
T2 sequence (P08476 311-426): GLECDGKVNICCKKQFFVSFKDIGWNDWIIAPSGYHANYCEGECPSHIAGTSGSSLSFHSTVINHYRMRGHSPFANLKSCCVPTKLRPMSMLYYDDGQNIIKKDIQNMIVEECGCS

T3: myostatin/ActRIIA-ECD complex binding with ALK4-ECD-Fc (Homo sapiens, UniProt O14793)
T3 sequence (O14793 267-375): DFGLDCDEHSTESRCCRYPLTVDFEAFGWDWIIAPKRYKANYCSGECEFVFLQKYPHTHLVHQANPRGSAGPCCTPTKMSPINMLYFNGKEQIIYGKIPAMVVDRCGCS


Assays:
[1] = system: activin A-mediated ovarian cell proliferation; assay: Ovary ex vivo culture and BrdU assay; type: cell-based, mouse; details: 1 nM activin A, ovaries of 4-day-old CD1 mice, 4 days
Outline: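 Ovaries from 4-day-old CD1 mice were cultured on 0.4-µm membrane inserts in DMEM/F12 with 0.03% BSA for 4 days. Treatments: 1 nM activin A with DMSO, 200 µM test compound, 4 nM Fst288 or 8 nM inhibin A. Then 10 µM BrdU for 24 h. Genomic DNA (150 ng, heat-denatured) was dot-blotted, probed with anti-BrdU and HRP secondary, detected by ECL and quantified by densitometry. Three independent experiments; one-way ANOVA with Tukey test.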

[2] = system: activin-stimulated FSH in ovariectomized mice; assay: Serum FSH in ovariectomized mice; type: in vivo, mouse; details: 15 mg/kg s.c. every 12 h, 4 doses
Outline: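 Ovariectomized 12-week-old CD1 mice received s.c. test compound (15, 30 or 60 mg/kg) or vehicle (TBS or DMSO) twice daily for 2 days (4 doses). Fst288 control: 200 µg/kg, 3 doses. Serum FSH was measured by ELISA (sensitivity 0.35mIU/mL, 450 nm) as % of vehicle mean. 5–7 mice per group, 10 controls; one-way ANOVA with Tukey test.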

[3] = target: T1, activin A binding to ActRIIA-ECD-Fc; assay: Blitz competition binding: activin A with ActRIIA-ECD-Fc; details: 25 µM compound, activin A 1.6 µM
Outline: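 Protein A biosensor (Blitz) loaded with ActRIIA-ECD-Fc, then dipped into activin A (final 1.6 µM) with solvent control or a single 25 µM test compound. Association was 120 s and dissociation 120 s in PBS. Real-time wavelength shift recorded.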

[4] = system: activin A-stimulated FSHβ promoter activation in −338FSHβ-luc LβT2 cells; assay: −338FSHβ-Luc LβT2 cell luciferase assay; type: cell-based; details: Mus musculus, 6 h, read-out: IC50 for activin A (selectivity test)
[5] = system: myostatin signaling in the −338FSHβ-Luc LβT2 cell line; assay: −338FSHβ-Luc LβT2 cell luciferase assay; type: cell-based, mouse; details: −338FSHβ-Luc LβT2 luciferase assay
Outline: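 Stably transfected −338FSHβ-Luc LβT2 cells (5 × 10^4/well) were treated for 6 h at 37 °C in serum-free, phenol red-free DMEM-F12 with 1% P/S. Treatments: 0.2 nM activin A or 0.2 nM myostatin with DMSO or a test-compound dilution series. Luciferase measured in lysates. Triplicates in three experiments. IC50 from sigmoidal variable-slope fit, reported as means ± SD.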

[6] = target: T2, activin A/ActRIIA-ECD complex binding to ALK4-ECD-Fc; assay: Blitz competition binding: activin A/ActRIIA-ECD complex with ALK4-ECD-Fc; details: 25 µM compound, complex 1.6 µM
Outline: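 ALK4-ECD-Fc (50 ng/mL) was immobilized on a protein A Blitz biosensor for 120 s. Activin A and ActRIIA-ECD were premixed 1:2 molar, final 1.6 µM in PBS. The sensor was dipped into this complex with solvent or test compound (0.4, 1.6, 6.25, 25 µM) for 120 s association, then 120 s dissociation in PBS. Real-time wavelength shift recorded.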

[7] = system: ovariectomized mice; assay: Kidney and liver histology and behavior of treated ovariectomized mice; type: in vivo, mouse
Outline: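 Ovariectomized 12-week-old CD1 mice received s.c. vehicle or 60 mg/kg test compound twice daily for 2 days (4 doses). Kidney and liver were fixed in Modified Davidson's fixative for 5 days at 4 °C, embedded in paraffin and stained with H&E.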

[8] = target: T3, myostatin/ActRIIA-ECD complex binding with ALK4-ECD-Fc; assay: Blitz competition binding: myostatin/ActRIIA-ECD complex with ALK4-ECD-Fc; details: 25 µM compound
Outline: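 Myostatin and ActRIIA-ECD were premixed 1:2 molar, final 1.6 µM in PBS. Binding was to ALK4-ECD-Fc immobilized on a protein A Blitz biosensor (50 ng/mL, 120 s). Sensor dipped into complex with solvent or 25 µM test compound; 120 s association, 120 s dissociation in PBS. Wavelength shift recorded.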

Row | Molecule | Inhibition of exogenous activin A-mediated ovarian cell proliferation (BrdU) ([1]; 200 µM compound) | Effect on serum FSH levels compared with control [2] | Interference with activin A binding with ActRIIA-ECD-Fc [3] | IC50 [4] | Selectivity, IC50 for activin A versus IC50 for myostatin [5] | Antagonism of activin A/ActRIIA-ECD complex binding with ALK4-ECD-Fc [6] | Histopathology of the kidney and liver tissue (H&E) ([7]; 60 mg/kg s.c. twice daily, 4 doses, ovariectomized mice) | Behavior after injection ([7]; s.c. injection, ovariectomized mice) | Adverse effects in efficacy studies ([7]; treated mice, efficacy studies) | Blocking of myostatin/ActRIIA complex binding with ALK4 [8] | Inhibition of exogenous activin A-mediated ovarian cell proliferation (BrdU) ([1]; 8 nM)
1 | CC(C)(O)C#Cc1ccc(CN2CCC[C@@H](CCC(=O)N3CCOCC3)C2)s1 [NUCC-474] | only partially inhibited | – | – | – | – | – | – | – | – | – | –
2 | CCn1c(-c2cccnc2)nc2cc(NC(=O)COC)cc(C(=O)NCc3ccccc3)c21 [NUCC-555] | completely inhibited | no significant effect | weakly interfere | 5.37 ± 4.01 µM | ~10 fold | nearly complete antagonist; also recorded: completely blocked | unchanged | normal behavior | No adverse effects | no blocking activity | –
3 | inhibin A: Purified inhibin A, naturally occurring activin antagonist, positive control in ovary culture (protein, UniProt P05111 233-366; P08476 311-426, looked up) Inhibin alpha chain: STPLMSWPWSPSALRLLQRPPEEPAAHANCHRVALNISFQELGWERWIVYPPSFIFHYCHGGCGLHIPPNLSLPVPGAPPTPAQPYSLLPGAQPCCAALPGTMRPLHVRTTSDGGYSFKYETVPNLLTQHCACI Inhibin beta A chain: GLECDGKVNICCKKQFFVSFKDIGWNDWIIAPSGYHANYCEGECPSHIAGTSGSSLSFHSTVINHYRMRGHSPFANLKSCCVPTKLRPMSMLYYDDGQNIIKKDIQNMIVEECGCS | – | – | – | – | – | – | – | – | – | – | completely inhibited
